ChEMBL document CHEMBL1150354, “'Hybrid' benzofuran-benzopyran congeners as rigid analogs of hallucinogenic phenethylamines” (Bioorg Med Chem, 2008)

How the values were obtained:
[1] = biological target: T1, 5-hydroxytryptamine receptor 2A (Rattus norvegicus, UniProt P14842); assay: Displacement of [3H]ketanserin from rat 5HT2A receptor expressed in mouse NIH3T3 cells; type: cell-based
Outline: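 Membranes came from NIH-3T3 cells stably expressing rat 5-HT2A receptor (GF-6, 5500 fmol/mg). Competition used 0.5nM [3H]-ketanserin against increasing test compound concentrations (ca. 10 pM - 10 μM). Curves were fitted to give Ki, reported as mean (SEM) over n experiments.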

[2] = biological target: T1, 5-hydroxytryptamine receptor 2A; assay: Agonist activity at rat 5HT2A receptor expressed in mouse NIH3T3 cells assessed as stimulation of inositol phosphate accumulation; type: functional, cell-based
Outline: (§1)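 Read-out was stimulated radiolabeled inositol phosphate accumulation. Each plate normalized to water-stimulated wells (0%) and 10 μM serotonin (100%). EC50 and intrinsic activity given as mean (SEM) over n experiments.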

[3] = biological target: 5-hydroxytryptamine receptor 2A (Rattus norvegicus) (UniProt P14842); assay: Intrinsic activity at rat 5HT2A receptor expressed in mouse NIH3T3 cells assessed as stimulation of inositol phosphate accumulation relative to serotonin; type: functional, cell-based
Outline: as §1, with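 “NIH-3T3 cells stably expressing rat 5-HT2A receptor (GF-6, 5500 fmol/mg), kept in DMEM with 300 μg/ml G-418. Read-out” for “Read-out”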

Rattus norvegicus [4] = assay: Hallucinogenic activity in D-lysergic acid N,N-diethylamide-trained Sprague-Dawley rat assessed as disrupted behavior at 0.17 mg/kg, ip after 30 mins by two-lever drug discrimination assay; type: functional; conditions: route intraperitoneal
Outline: (§2)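 Male Sprague-Dawley rats (200-220 g at start) trained to discriminate LSD tartrate (186 nmol/kg; 0.08 mg/kg, ip) from saline, FR50 food reinforcement, two levers. Test drug given ip 30 min before an extinction session. A session was scored as disruption if 50 presses on one lever were not completed within 5 min. %D is the percentage of rats disrupted at each dose.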

Rattus norvegicus [5] = assay: Hallucinogenic activity in D-lysergic acid N,N-diethylamide-trained Sprague-Dawley rat assessed as disrupted behavior at 0.35 mg/kg, ip after 30 mins by two-lever drug discrimination assay; type: functional; conditions: route intraperitoneal; outline: as §2
Rattus norvegicus [6] = assay: Hallucinogenic activity in D-lysergic acid N,N-diethylamide-trained Sprague-Dawley rat assessed as disrupted behavior at 0.69 mg/kg, ip after 30 mins by two-lever drug discrimination assay; type: functional; conditions: route intraperitoneal; outline: as §2
Rattus norvegicus [7] = assay: Hallucinogenic activity in D-lysergic acid N,N-diethylamide-trained Sprague-Dawley rat assessed as selection of drug-appropriate lever at 0.17 mg/kg, ip after 30 mins by two-lever drug discrimination assay; type: functional; conditions: route intraperitoneal
Outline: (§3)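 Male Sprague-Dawley rats (200-220 g at start) trained to discriminate LSD (0.08 mg/kg ip) from saline, FR50 food-reinforced two-lever task, training to ≥85% accuracy on 8 of 10 sessions. Test drug given ip 30 min before an extinction session, ended at 50 presses on one lever. %SDL is the percentage of rats choosing the drug lever per dose. Treatments randomized.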

Rattus norvegicus [8] = assay: Hallucinogenic activity in D-lysergic acid N,N-diethylamide-trained Sprague-Dawley rat assessed as selection of drug-appropriate lever at 0.35 mg/kg, ip after 30 mins by two-lever drug discrimination assay; type: functional; conditions: route intraperitoneal; outline: as §3
Rattus norvegicus [9] = assay: Hallucinogenic activity in D-lysergic acid N,N-diethylamide-trained Sprague-Dawley rat assessed as selection of drug-appropriate lever at 0.69 mg/kg, ip after 30 mins by two-lever drug discrimination assay; type: functional; conditions: route intraperitoneal; outline: as §3
Rattus norvegicus [10] = assay: Hallucinogenic potency in ip dosed D-lysergic acid N,N-diethylamide-trained Sprague-Dawley rat after 30 mins; type: functional; conditions: 0.5 h
Rattus norvegicus [11] = assay: Hallucinogenic activity in D-lysergic acid N,N-diethylamide-trained Sprague-Dawley rat assessed as disrupted behavior at 0.25 mg/kg, ip after 30 mins by two-lever drug discrimination assay; type: functional; conditions: route intraperitoneal; outline: as §2
Rattus norvegicus [12] = assay: Hallucinogenic activity in D-lysergic acid N,N-diethylamide-trained Sprague-Dawley rat assessed as disrupted behavior at 0.38 mg/kg, ip after 30 mins by two-lever drug discrimination assay; type: functional; conditions: route intraperitoneal; outline: as §2
Rattus norvegicus [13] = assay: Hallucinogenic activity in D-lysergic acid N,N-diethylamide-trained Sprague-Dawley rat assessed as disrupted behavior at 0.50 mg/kg, ip after 30 mins by two-lever drug discrimination assay; type: functional; conditions: dose 0.5 mg/kg; route intraperitoneal; outline: as §2
Rattus norvegicus [14] = assay: Hallucinogenic activity in D-lysergic acid N,N-diethylamide-trained Sprague-Dawley rat assessed as selection of drug-appropriate lever at 0.25 mg/kg, ip after 30 mins by two-lever drug discrimination assay; type: functional; conditions: route intraperitoneal; outline: as §3
Rattus norvegicus [15] = assay: Hallucinogenic activity in D-lysergic acid N,N-diethylamide-trained Sprague-Dawley rat assessed as selection of drug-appropriate lever at 0.38 mg/kg, ip after 30 mins by two-lever drug discrimination assay; type: functional; conditions: route intraperitoneal; outline: as §3
Rattus norvegicus [16] = assay: Hallucinogenic activity in D-lysergic acid N,N-diethylamide-trained Sprague-Dawley rat assessed as selection of drug-appropriate lever at 0.50 mg/kg, ip after 30 mins by two-lever drug discrimination assay; type: functional; conditions: dose 0.5 mg/kg; route intraperitoneal; outline: as §3
Rattus norvegicus [17] = assay: Hallucinogenic activity in D-lysergic acid N,N-diethylamide-trained Sprague-Dawley rat assessed as disrupted behavior at 0.09 mg/kg, ip after 30 mins by two-lever drug discrimination assay; type: functional; conditions: route intraperitoneal; outline: as §2
Rattus norvegicus [18] = assay: Hallucinogenic activity in D-lysergic acid N,N-diethylamide-trained Sprague-Dawley rat assessed as selection of drug-appropriate lever at 0.09 mg/kg, ip after 30 mins by two-lever drug discrimination assay; type: functional; conditions: route intraperitoneal; outline: as §3

T1 sequence (P14842 whole entry): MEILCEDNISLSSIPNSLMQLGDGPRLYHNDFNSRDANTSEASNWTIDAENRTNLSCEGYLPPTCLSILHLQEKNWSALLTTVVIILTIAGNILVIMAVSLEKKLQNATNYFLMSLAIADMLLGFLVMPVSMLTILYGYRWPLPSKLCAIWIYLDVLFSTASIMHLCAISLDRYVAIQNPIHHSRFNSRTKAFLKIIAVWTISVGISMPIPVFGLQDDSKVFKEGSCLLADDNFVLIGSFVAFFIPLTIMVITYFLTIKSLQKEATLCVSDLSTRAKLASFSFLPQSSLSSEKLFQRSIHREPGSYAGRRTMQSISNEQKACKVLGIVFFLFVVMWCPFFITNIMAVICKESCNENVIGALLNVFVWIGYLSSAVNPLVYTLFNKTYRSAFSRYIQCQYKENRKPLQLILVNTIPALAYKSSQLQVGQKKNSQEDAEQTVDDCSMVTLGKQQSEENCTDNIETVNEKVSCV
Chain of 5-hydroxytryptamine receptor 2A (Rattus norvegicus) (P14842 whole entry): as above

SMILES | Ki [1] [nM] | EC50 [2] [nM] | Intrinsic activity [3] [%] | also measured
CC(N)Cc1c2c(c(Br)c3c1OCCC3)OCC2 (centres undefined) | 5.3 | 78 | 74 | Activity (Rattus norvegicus [4]): 17%; Activity (Rattus norvegicus [5]): 0%; Activity (Rattus norvegicus [6]): 0%; Activity (Rattus norvegicus [7]): 10%; Activity (Rattus norvegicus [8]): 41%; Activity (Rattus norvegicus [9]): 80%; ED50 (Rattus norvegicus [10]): 1.16 µmol/kg
NCCc1c2c(c(Br)c3c1OCCC3)OCC2 | 8.4 | 146 | 64 | 
CC(N)Cc1c2c(c(Br)c3c1OCCC3)OCCC2 (centres undefined) | 3.1 | 258 | 72 | 
CC(N)Cc1c2c(c(Br)c3ccoc13)OCCC2 (centres undefined) | 1 | 13 | 102 | 
NCCc1c2c(c(Br)c3c1OCCC3)OCCC2 | 4.5 | 241 | 61 | 
CC(N)Cc1c2c(c(Br)c3c1OCC3)OCC2 (centres undefined) | 1 |  | 88 | 
COc1cc(CC(C)N)c(OC)cc1Br (centres undefined) [BROLAMFETAMINE] |  |  | 73 | Activity (Rattus norvegicus [11]): 46%; Activity (Rattus norvegicus [12]): 40%; Activity (Rattus norvegicus [13]): 36%; Activity (Rattus norvegicus [14]): 29%; Activity (Rattus norvegicus [15]): 50%; Activity (Rattus norvegicus [16]): 89%
CC(N)Cc1c2c(c(Br)c3c1OCC3)OCCC2 (centres undefined) | 3.6 | 19 | 86 | Activity (Rattus norvegicus [17]): 0%; Activity (Rattus norvegicus [4]): 0%; Activity (Rattus norvegicus [5]): 0%; Activity (Rattus norvegicus [18]): 33%; Activity (Rattus norvegicus [7]): 54%; Activity (Rattus norvegicus [8]): 83%; ED50 (Rattus norvegicus [10]): 0.38 µmol/kg
NCCc1c2c(c(Br)c3c1OCC3)OCCC2 | 11 | 9.4 | 61 | 
